Bioassay records deposited in PubChem BioAssay by several laboratories.
Only some compounds are listed: those with a hit (about 3.4% of all), similar ones and a draw of the others.
RanGTP-Impb inh – inhibitors of RanGTP-importin-beta interaction, primary screen, biochemical, FRET, CFP-Ran, YFP-importin-beta, homogeneous | Ran GTPase (GTP-bound) - importin-beta complex | cell-free CFP-Ran/YFP-importin-beta FRET ratio | inhibition, % (concentration not given with the values) | hit rate 1.1% among 300,000 | AID 2216, 2009;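 active means more than half of the replicate wells show a fall in the fluorescence ratio signal beyond about 16%, limit read from the data, passing the limit was not always enough; inconclusive means exactly half of the replicate wells pass the set limit; inactive means fewer than half of replicates pass the limit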;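 further: 0% = DMSO wells and 100% = Ran loaded with GDP instead of GTP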
Wee1 degr inh – Wee1 degradation inhibitors, primary screen, cell-based, HeLa, Wee1K328M-luciferase, luminescence | HeLa Luc-Wee1K328M stability; 100% = proteasome inhibitor MG132 effect | reporter increase, % at 5 µM | hit rate 1.2% among 220,000;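 active means activation above the mean of all tested compounds plus 3 SD, set per screening run, cut at about 8.8% in these data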;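 further: cells exposed to compound for 20 h before luminescence read; 0% = DMSO alone and 100% = MG132 at 30 µM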
Target sequence (P30291 whole entry K328M): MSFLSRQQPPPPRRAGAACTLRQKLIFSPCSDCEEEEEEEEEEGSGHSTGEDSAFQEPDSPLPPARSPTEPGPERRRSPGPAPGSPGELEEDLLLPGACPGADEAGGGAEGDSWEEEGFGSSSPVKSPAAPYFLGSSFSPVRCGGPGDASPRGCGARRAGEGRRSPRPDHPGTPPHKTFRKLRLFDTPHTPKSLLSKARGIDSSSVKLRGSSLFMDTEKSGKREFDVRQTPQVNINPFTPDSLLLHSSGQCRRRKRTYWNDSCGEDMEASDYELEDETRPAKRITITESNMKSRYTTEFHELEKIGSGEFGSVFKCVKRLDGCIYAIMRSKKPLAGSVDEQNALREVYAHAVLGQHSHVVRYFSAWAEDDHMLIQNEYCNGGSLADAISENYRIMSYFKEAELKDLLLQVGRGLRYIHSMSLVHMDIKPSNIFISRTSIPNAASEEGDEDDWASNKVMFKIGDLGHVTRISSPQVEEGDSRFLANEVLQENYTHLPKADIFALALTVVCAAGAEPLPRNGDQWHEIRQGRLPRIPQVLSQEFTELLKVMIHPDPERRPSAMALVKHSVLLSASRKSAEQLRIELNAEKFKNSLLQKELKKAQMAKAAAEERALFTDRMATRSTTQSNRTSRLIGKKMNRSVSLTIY
PHOSPHO1 inh – PubChem AID 1565 | Phosphoethanolamine/phosphocholine phosphatase (Homo sapiens), Q8TCT1 | recombinant PHOSPHO1, absorbance phosphatase assay | inhibition, % at 13.3 µM | hit rate 1.1% among 290,000; in the data active means inhibition above about 60%
Efa HMGR inh – inhibitors of E. faecalis class II HMGR, primary screen, biochemical, Enterococcus faecalis. purified E. faecalis HMGR, NADPH absorbance 340 nm kinetic. AID 1066, 2008. hit rate 0.41% among 190,000. HMG-CoA reductase (Enterococcus faecalis, mvaE). inhibition, % at 10 µM;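 active means inhibition above a set limit, the median over all tested compounds plus 3 SD, cut at about 9.5% in these data; inconclusive means no clear call, values can overlap the other calls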;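 further: enzyme runs in reverse so mevalonate oxidation gives rising NADPH absorbance; 0% = complete reaction with DMSO and 100% = background rate lacking mevalonate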
Runt-SMMHC FRET – inhibitors of RUNX1 Runt–CBFb-SMMHC binding, primary screen, biochemical, FRET, Cerulean-Runt, Venus-CBFb-SMMHC, uHTS. Runt-related transcription factor 1 (Homo sapiens) + Core-binding factor subunit beta …. Cerulean-Runt/Venus-CBFb-SMMHC FRET ratio 530/480, 1 h. inhibition, % at 20 µM. hit rate 0.74% among 220,000. AID 1434, 2008;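 active means mean inhibition across duplicate retests at 20 µM reaching about 50%, limit read from the data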;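 further: 0% = DMSO wells and 100% = wells with excess untagged CBFb-SMMHC; inhibitors lower the FRET ratio by blocking Runt binding to CBFb-SMMHC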
Runt-CBFb FRET – inhibitors of RUNX1 Runt–CBFb binding, primary screen, biochemical, FRET, Cerulean-Runt, Venus-CBFb, uHTS; AID 1496, 2009; inhibition, % at 20 µM; hit rate 0.46% among 220,000; Runt-related transcription factor 1 (Homo sapiens) + Core-binding factor subunit beta …; Cerulean-Runt/Venus-CBFb FRET ratio 530/480, 1 h;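 active means inhibition over about 50% at 20 µM in the single-dose screen, limit read from the data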;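 further: 0% = DMSO wells and 100% = excess unlabeled CBFb competitor control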
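Doses: 20 µM compound in 1% DMSO | Material: Cerulean-labeled Runt domain protein | Amount: Each fluorescent fusion protein 100 nM | Schedule: Two 1 h room-temperature incubations shielded from light | Measured by: FRET fluorescence | Evaluation: Loss of energy transfer signal | Controls: Unlabeled CBFb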
* = called active by the depositor; ? = inconclusive; . = no result given.

SMILES | RanGTP-Impb inh | Wee1 degr inh | PHOSPHO1 inh | Efa HMGR inh | Runt-SMMHC FRET | Runt-CBFb FRET
CCCCNC(=O)c1cc2c(=O)n3cccc(C)c3nc2n(CCN2CCOCC2)c1=N | 150* | 3 | 0 | -3 | 62* | 100*
COc1cc(OC)c(C(=O)O/N=C(\N)c2ccccn2)cc1OC | 3 | . | 22 | . | . | .
CCn1c(C)c(C(C)=O)c(N2CCN(c3ccc(F)cc3)CC2)nc1=S | 20* | -2 | 102* | -1 | 0 | 23
[O-][n+]1ccccc1SCc1ccccc1 | -6 | . | . | . | . | .
O=c1c(OC2OC(CO)C(O)C(O)C2O)c(-c2ccc(O)c(O)c2)oc2cc(O)cc(O)c12 (stereo unspecified) | 4 | 0 | 8 | 16* | -1 | -6
COc1ccc(C(=O)N2CCOC2CNC(=O)C(=O)NCc2ccccc2Cl)cc1 (stereo unspecified) | 2 | . | -10 | . | . | .
O=C(O)c1ccc(-n2c(-c3ccc(Br)cc3)n[nH]c2=S)cc1 | -3 | 3 | 103* | -1 | 26 | 0
CNc1sc(C(=O)c2cccs2)c(N)c1-c1nc2ccccc2s1 | -1 | 0 | 59 | -5 | 76* | 8
COc1ccc(N2CCN(C(=O)c3ccc(NS(=O)(=O)c4ccc(F)cc4)cc3)CC2)cc1 | -1 | 4 | -65 | -3 | 0 | 0
Cn1c(N)c(S(=O)(=O)N2CCN(c3cccc(Cl)c3)CC2)c(=O)n(C)c1=O | -1 | . | 19 | . | . | .
COc1ccc(N(CC(=O)Nc2cccc(C(C)=O)c2)S(=O)(=O)c2ccc(NC(C)=O)cc2)cc1 | 0 | . | 34 | . | . | .
CCc1cc(=O)oc2cc(C)cc(OCC(C)=O)c12 | 1 | 11* | 16 | . | -1 | -1
C=CCSc1nc(-c2ccc(OC)cc2)c(C#N)c(=O)n1CC=C | 0 | 1 | 60* | 3 | 1 | -3
CC(C)c1ccccc1OCC(=O)Nc1cc(S(=O)(=O)N2CCOCC2)ccc1N1CCCC1 | 2 | . | . | . | . | .
O=P(c1ccccc1)(c1ccccc1)c1ccc(O)cc1 | 2 | . | 19 | . | . | .
COC(=O)c1[nH]c2ccccc2c1NC(=O)C(C)N1CCOCC1 (stereo unspecified) | -6 | 0 | -4 | . | -1 | -1
CCOC(=O)c1c(-c2ccco2)csc1N | 10 | 1 | 80* | -5 | -62 | -8
Cc1cccc(NCN2C(=O)c3ccncc3C2=O)n1 | 19* | 0 | 10 | 3 | 0 | -2
Cn1c(C2CCCN2C(=O)OC(C)(C)C)n[nH]c1=S (stereo unspecified) | -1 | 1 | 97* | 2 | -4 | 2
COC(=O)C(=O)/C=C(\O)c1c(C)cc(C)cc1C | -2 | 0 | 27 | . | 3 | 1
CN(C)N1C(=O)CC(C)(c2ccc([N+](=O)[O-])cc2)C1=O (stereo unspecified) | -1 | . | . | . | . | .
N#C/C(=C\c1c(Cl)cccc1Cl)c1nc2ccccc2o1 | -1 | 1 | 7 | -5 | 4 | 5
COc1ccc(-c2ccc(C(=S)N3CCN(C(C)=O)CC3)o2)cc1 | -8 | 0 | 85* | 1 | 23 | 21
CCN(CC)c1ccc(/C=C(\C#N)c2ccccn2)cc1 | 45* | -4 | -4 | -3 | -45 | -21
CCOC(=O)C1CCN(C(c2cc3ccc(C)c(C)c3[nH]c2=O)c2nnnn2C2CCCCC2)CC1 (stereo unspecified) | 3 | -1 | 86* | 0 | -60 | -17
SMILES | RanGTP-Impb inh | Wee1 degr inh | PHOSPHO1 inh | Efa HMGR inh | Runt-SMMHC FRET | Runt-CBFb FRET
Cc1noc(C)c1C(=O)Nc1ccc(C#N)cc1 | -2 | . | 24 | . | . | .
Cc1ccc(C2CC2c2n[nH]c(=S)n2-c2ccc(Cl)cc2)cc1 (stereo unspecified) | 0 | 3 | 74* | -1 | 15 | 5
Cc1ccccc1S(=O)(=O)N(CC(O)CN1C(=O)NC(C)(C)C1=O)c1ccccc1 (stereo unspecified) | -2 | 3 | 24 | . | -5 | 2
Cc1ccc2nc(SCCCCOc3ccccc3)[nH]c2c1 | 9 | -1 | 37 | -1 | 0 | .
NS(=O)(=O)c1ccc(NC(=S)NC2CCCCCC2)cc1 | 4 | 0 | 6 | 1 | -1 | -5
Cc1cc(C)c(C(=O)Cn2nc(C)c([N+](=O)[O-])c2C)cc1C | 0 | 10* | 22 | -2 | 0 | -2
CC1(C)CC(N2CCN(c3ccccc3)CC2)=CC(=[N+]2CCCC2)C1 | 4 | -3 | 86* | 2 | 3 | -5
CCc1cc2c3c(c(=O)oc2cc1OC(C)C(=O)O)CCCC3 (stereo unspecified) | -1 | . | -1 | . | . | .
N=c1c(S(=O)(=O)c2ccc(Br)cc2)cc2c(=O)n3ccccc3nc2n1C1CCCC1 | 69* | . | 18 | . | . | .
COc1ccc(-c2n[nH]c(=S)n2CC(C)C)cc1 | 7 | 0 | 97* | -2 | 6 | 8
COc1ccc(Nc2oc(-c3ccc(F)cc3)nc2C#N)cc1 | -6 | 9.3* | 46 | . | -1 | 0
O=C(CCl)NCCCN(C(=O)C(Cl)Cl)c1ccc([N+](=O)[O-])cc1 | 5 | 1 | 3 | . | -2 | 1
COC(=O)Nc1ccc2c(c1)N(C(=O)CCN1CCN3CCCC3C1)c1ccccc1CC2 (stereo unspecified) | -3 | -1 | 24 | -2 | 2 | 2
COc1cc(C2CC(c3cccnc3)=NN2c2ccc(F)cc2)cc(OC)c1OC (stereo unspecified) | . | 4 | 2 | -6 | 87* | 26
COc1ccc(/C=N/NC(=O)Cn2nc(C)c([N+](=O)[O-])c2C)cc1 | -2 | -4 | -2 | 0 | 1 | -1
CN(C)c1ccc(/C=N/Nc2ccc(-n3ccnc3)nn2)cc1 | 2 | 1 | 86* | -5 | -1 | 10
Cc1cccc(S(=O)(=O)C(C#N)c2nc3ccccc3nc2N2CCCC2)c1 (stereo unspecified) | 1 | 1 | -7 | -3 | -32 | -14
COC(=O)C(C#N)c1nc2ccccc2nc1N1CCCC1 (stereo unspecified) | 1 | -1 | -3 | 2 | 20 | 24
COc1ccc(CCn2c(C)cc(C(=O)COC(=O)c3cnccn3)c2C)cc1 | -1 | . | 38 | . | . | .
CCCn1c(-c2cccs2)nc2nc3ccccc3nc21 | 5 | 1 | 22 | -2 | 131* | 40
CCOCCCNCc1cn(-c2ccc(F)cc2F)nc1-c1ccccc1C | 6 | -3 | -15 | 1 | 1 | 0
CC(C(c1ccc2c(c1)OCO2)c1c(N)n(C)c(=O)n(C)c1=O)[N+](=O)[O-] (stereo unspecified) | -2 | . | . | . | . | .
CN(C)c1ccc(/C=N\Nc2ccccn2)cc1 | 2 | . | 8 | . | . | .
N#C/C(=C\c1ccc(N2CCOCC2)o1)C(=O)Nc1ccc(O)cc1 | ? | 0 | 30 | 0 | -96 | -36
